pIC50: −log10 of the molar value. One block for each molecule: values may come before it.
Assays:
[1] = test system: Human immunodeficiency virus; assay: Antiviral activity against HIV 3B in MT4 cells assessed as inhibition of replication after 3 days in presence of 10% fetal bovine serum; format: functional; conditions: Human immunodeficiency virus 1, 3B, MT4, 72 h; read-out: CIC95
Method in brief: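 MT4 cells infected overnight with wild-type H9IIIB virus (moi 0.01) without compound, washed, then cultured 3 days across a compound concentration range in 10% FBS. Replication read as p24 in culture supernatants. CIC95 = lowest concentration inhibiting replication by ≥95%.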

[2] = Inhibition of HIV NL43 recombinant reverse transcriptase by scintillation proximity assay; set-up: species or system Human immunodeficiency virus
Method in brief: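 Purified recombinant wild-type RT (NL_43) polymerase activity measured as 3H-dNTP incorporation, using a 500 nt heteropolymeric RNA template with biotinylated DNA primer. Read by scintillation proximity assay.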

[3] = biological target: Human immunodeficiency virus type 1 reverse transcriptase (Human immunodeficiency virus 1, UniProt Q72547, Y181C); assay: Inhibition of HIV HXB2 recombinant reverse transcriptase Y181C mutant by scintillation proximity assay
[4] = biological target: Human immunodeficiency virus type 1 reverse transcriptase (Human immunodeficiency virus 1, UniProt Q72547, K103N); assay: Inhibition of HIV NL43 recombinant reverse transcriptase K103N mutant by scintillation proximity assay

Compound: O=S(=O)(c1c(-c2nc3ccc(F)cc3[nH]2)[nH]c2ccc(Br)cc12)N1CCCC1
IC95 [1]: 280 nM | pIC50 [2]: 7.82 | pIC50 [3]: 5.28 | pIC50 [4]: 6.66

pIC50 [2]: 9.70
Compound: NC(=O)c1[nH]c2ccc(Br)cc2c1S(=O)(=O)NC1CCC(F)(F)C1 (centres undefined)
IC95 [1]: 140 nM

Compound: COc1ccc2nc(-c3[nH]c4ccc(Br)cc4c3S(=O)(=O)N3CCCC3)[nH]c2c1
IC95 [1]: 400 nM | pIC50 [2]: 7.35 | pIC50 [3]: 5.29 | pIC50 [4]: 6.82

Compound: O=C(NCc1nccs1)c1[nH]c2ccc(Br)cc2c1S(=O)(=O)N1CCCC1
IC95 [1]: < 7.8 nM | pIC50 [2]: 8.55 | pIC50 [3]: 6.70 | pIC50 [4]: 6.55

pIC50 [2]: 7.74
Compound: NC(=O)c1[nH]c2ccc(Br)cc2c1S(=O)(=O)NC1CCCC1
IC95 [1]: 125 nM

Compound: O=S(=O)(c1c(-c2ncc(-c3ccccc3)[nH]2)[nH]c2ccc(Br)cc12)N1CCCC1
IC95 [1]: 67 nM | pIC50 [2]: 7.96 | pIC50 [3]: < 5.04 | pIC50 [4]: 6.82

Compound: O=C(NCc1ccnc2ccccc12)c1[nH]c2ccc(Br)cc2c1S(=O)(=O)N1CCCC1
IC95 [1]: 82 nM | pIC50 [2]: 8.51 | pIC50 [3]: 7.20 | pIC50 [4]: 7.60

pIC50 [2]: 8.30
Compound: Cc1cnc(-c2[nH]c3ccc(Cl)cc3c2S(=O)(=O)c2ccccc2)[nH]1
IC95 [1]: 12 nM

Compound: NC(=O)c1[nH]c2ccc(Cc3ccc(Cl)cn3)cc2c1S(=O)(=O)N1CCCC1
pIC50 [2]: 7.23 | pIC50 [3]: < 5.00 | pIC50 [4]: 5.09

Compound: O=C(NCc1c(F)cccc1Cl)c1[nH]c2ccc(Br)cc2c1S(=O)(=O)N1CCCC1
IC95 [1]: 25 nM | pIC50 [2]: 8.42 | pIC50 [3]: 7.80 | pIC50 [4]: 7.70

pIC50 [2]: 7.85
Compound: NC(=O)c1[nH]c2ccc(Br)cc2c1S(=O)(=O)NC1CCCCC1
IC95 [1]: 125 nM

pIC50 [2]: 6.03
Compound: NC(=O)c1[nH]c2ccc(C3CC3)cc2c1S(=O)(=O)N1CCCC1
IC95 [1]: 160 nM

Compound: CCC(OC)c1cnc(-c2[nH]c3ccc(Br)cc3c2S(=O)(=O)N2CCCC2)[nH]1 (centres undefined)
IC95 [1]: 100 nM | pIC50 [2]: 7.80 | pIC50 [3]: 6.62 | pIC50 [4]: 6.96

Compound: O=C(NCc1ccncc1)c1[nH]c2ccc(Br)cc2c1S(=O)(=O)N1CCCC1
IC95 [1]: < 7.8 nM | pIC50 [2]: 7.85 | pIC50 [3]: 8.20 | pIC50 [4]: 6.77

Compound: N#Cc1ccc2[nH]c(C(N)=O)c(S(=O)(=O)N3CCCC3)c2c1
IC95 [1]: 16 nM | pIC50 [2]: 8.04 | pIC50 [3]: < 5.00 | pIC50 [4]: 5.64

Compound: O=S(=O)(c1c(-c2nc3ccccc3[nH]2)[nH]c2ccc(Br)cc12)N1CCCC1
IC95 [1]: 78 nM | pIC50 [2]: 8.16 | pIC50 [3]: 7.42 | pIC50 [4]: 6.55

pIC50 [2]: 6.26
Compound: NC(=O)c1[nH]c2ccc(-c3ccccc3)cc2c1S(=O)(=O)N1CCCC1
IC95 [1]: 1300 nM

Compound: CCC(O)c1cnc(-c2[nH]c3ccc(Br)cc3c2S(=O)(=O)N2CCCC2)[nH]1 (centres undefined)
IC95 [1]: 50 nM | pIC50 [2]: 8.06 | pIC50 [3]: 5.59 | pIC50 [4]: 7.21

pIC50 [2]: 5.66
Compound: NC(=O)c1[nH]c2ccc(-c3cccnc3)cc2c1S(=O)(=O)N1CCCC1
IC95 [1]: 310 nM

Compound: NC(=O)c1[nH]c2ccc(Cl)cc2c1S(=O)(=O)c1ccccc1 [L-737126]
pIC50 [2]: 8.52 | pIC50 [3]: 7.15 | pIC50 [4]: 6.94

Compound: NC(=O)c1[nH]c2ccc(Cl)cc2c1S(=O)(=O)N1CCCC1
IC95 [1]: < 7.8 nM | pIC50 [2]: 8.41 | pIC50 [3]: 7.32 | pIC50 [4]: 5.71

pIC50 [2]: 8.35
Compound: NC(=O)c1[nH]c2ccc(Br)cc2c1S(=O)(=O)N1CCC(F)(F)CC1
IC95 [1]: 410 nM

pIC50 [2]: 9.30
Compound: NC(=O)c1[nH]c2ccc(Br)cc2c1S(=O)(=O)NC1CCC1
IC95 [1]: 125 nM

Compound: O=C(NCCO)c1[nH]c2ccc(Br)cc2c1S(=O)(=O)N1CCCC1
IC95 [1]: 625 nM | pIC50 [2]: 7.82 | pIC50 [3]: 8.16 | pIC50 [4]: 5.55

pIC50 [2]: 7.72
Compound: CCCNS(=O)(=O)c1c(C(N)=O)[nH]c2ccc(Br)cc12
IC95 [1]: 160 nM

Compound: O=C(NCc1ccn[nH]1)c1[nH]c2ccc(Br)cc2c1S(=O)(=O)N1CCCC1
IC95 [1]: < 7.8 nM | pIC50 [2]: 8.60 | pIC50 [3]: 6.08 | pIC50 [4]: 6.59

Compound: O=S(=O)(c1c(-c2nc3cccc(O)c3[nH]2)[nH]c2ccc(Br)cc12)N1CCCC1
IC95 [1]: 82 nM | pIC50 [2]: 8.00 | pIC50 [3]: 6.09 | pIC50 [4]: 7.32

Compound: NC(=O)c1[nH]c2ccc(Br)cc2c1S(=O)(=O)N1CCCC1
IC95 [1]: < 7.8 nM | pIC50 [3]: 6.92 | pIC50 [4]: 5.00

Compound: O=C(NCc1ccccc1O)c1[nH]c2ccc(Br)cc2c1S(=O)(=O)N1CCCC1
IC95 [1]: 23 nM | pIC50 [2]: 8.62 | pIC50 [3]: 8.03 | pIC50 [4]: 7.51

Compound: O=C(NCc1cncs1)c1[nH]c2ccc(Br)cc2c1S(=O)(=O)N1CCCC1
IC95 [1]: 16 nM | pIC50 [2]: 8.21 | pIC50 [3]: 8.22 | pIC50 [4]: 7.03

pIC50 [2]: 6.37
Compound: NC(=O)c1[nH]c2ccc(C#CC3CC3)cc2c1S(=O)(=O)N1CCCC1
IC95 [1]: 630 nM

pIC50 [2]: 8.24
Compound: NC(=O)c1[nH]c2ccc(Br)cc2c1S(=O)(=O)N1CCCCC1
IC95 [1]: 16 nM

Compound: Cc1cnc(-c2[nH]c3ccc(Br)cc3c2S(=O)(=O)N2CCCC2)[nH]1
IC95 [1]: < 7.8 nM | pIC50 [2]: 8.51 | pIC50 [3]: 7.60 | pIC50 [4]: 7.38

Compound: O=S(=O)(c1c(-c2nc3cccnc3[nH]2)[nH]c2ccc(Br)cc12)N1CCCC1
IC95 [1]: 82 nM | pIC50 [2]: 7.40 | pIC50 [3]: 5.30 | pIC50 [4]: 6.43

Reference: ChEMBL document CHEMBL1140821, “Novel indole-3-sulfonamides as potent HIV non-nucleoside reverse transcriptase inhibitors (NNRTIs)” (Bioorg Med Chem Lett, 2008)
